Reference: article PMC7224986 (Journal of medicinal chemistry, 2016)

Assays:
T. gondii parasites = assay: Invasion inhibition assay of T. gondii into host fibroblast cells; assay type: cell-based, Toxoplasma gondii
Summary of the method: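 Type I RH strain, clone 2F, expressing E. coli β-galactosidase. Compound came from a 10 mM DMSO stock diluted in medium with 1% DMSO, which was also the vehicle control. Parasites were preincubated with compound for 20 min at room temperature. Then 5 × 10^2 parasites/well were added to confluent human foreskin fibroblasts in DMEM/10% FBS, centrifuged ~300g for 5 min, and cultured at 37°C, 5% CO2. EC50 from a variable-slope sigmoidal fit; three experiments, each in triplicate.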

mammalian actin = mammalian actin (Oryctolagus cuniculus, UniProt P68135); assay: Pyrene fluorescence actin polymerization assay; assay type: biochemical; settings: for inhibition at 10 µM: read-out: Inhibition of mammalian actin polymerization at 10 μM; for inhibition at 100 µM: read-out: Inhibition of mammalian actin polymerization at 100 μM; for Inhibition of mammalian actin polymerization at 10 μM: 10 μM compound
Summary of the method: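 Actin was 5% pyrene-labelled, held in Ca buffer G (2 mM Tris pH 8, 0.2 mM ATP). It was converted to the Mg2+ form (final 1 mM EGTA, 0.1 mM MgCl2) for 2 min at room temperature. Actin at 2.5 μM final was preincubated 1 min with compound in DMSO; latrunculin B was the positive control. Polymerisation was started with KCl 50 mM, imidazole 10 mM pH 7, MgCl2 1 mM, EGTA 1 mM. Pyrene fluorescence (ex 365/em 407 nm) was read every 15 s for 90 min, in triplicate.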

**Q.** For `CCCCC(=O)OC1CCOC(OC)([C@@H]2CSC(=O)N2Cc2ccc(OC)cc2)C1` (stereo partly drawn) [Compound 10, 2-Methoxy-2-((R)-3-(4-methoxybenzyl)-2-oxothiazolidin-4-yl)tetrahydro-2H-pyran-4-yl pentanoate], which “activity against T. gondii (in words)” value (T. gondii parasites) is on record?
**A.** inactive

**Q.** `COc1ccc(CN2C(=O)SC[C@H]2C2(OC)CC(OC(=O)C3CCCC3)CCO2)cc1` (stereo partly drawn) [Compound 11, 2-Methoxy-2-((R)-3-(4-methoxybenzyl)-2-oxothiazolidin-4-yl)tetrahydro-2H-pyran-4-yl cyclopentanecarboxylate] was tested. Which “activity against T. gondii (in words)” value (T. gondii parasites) did it give?
**A.** inactive

**Q.** Which inhibition at 10 µM (mammalian actin) does the source give for `COc1ccc(CN2C(=O)SC[C@H]2C2(OC)CC(OC(=O)c3ccccc3I)CCO2)cc1` (stereo partly shown) [Compound 14, 2-Methoxy-2-(3-(4-methoxybenzyl)-2-oxothiazolidin-4-yl)tetrahydro-2H-pyran-4-yl 2-iodobenzoate] here?
**A.** < 10%

**Q.** What about the inhibition at 100 µM (mammalian actin) of the same compound?
**A.** < 10%

**Q.** What does the source list for `COc1ccc(CN2C(=O)SC[C@H]2C2(OC)CC(OC(=O)c3ccccc3-c3cccs3)CCO2)cc1` (stereo partly drawn) [Compound 15, 2-Methoxy-2-((R)-3-(4-methoxybenzyl)-2-oxothiazolidin-4-yl)tetrahydro-2H-pyran-4-yl 2-(thiophen-2-yl)benzoate]?
**A.** inhibition at 10 µM (mammalian actin): < 10%; inhibition at 100 µM (mammalian actin): < 10%

**Q.** Which inhibition at 10 µM (mammalian actin) does the source give for `COc1ccc(CN2C(=O)SC[C@H]2C2(OC)CC(OC(=O)c3ccccc3C3=CCCCC3)CCO2)cc1` (stereo partly drawn) [Compound 16, 2-Methoxy-2-((R)-3-(4-methoxybenzyl)-2-oxothiazolidin-4-yl)tetrahydro-2H-pyran-4-yl 2',3',4',5'-tetrahydro-[1,1'-biphenyl]-2-carboxylate] here?
**A.** < 10%

**Q.** What about the inhibition at 100 µM (mammalian actin) of the same compound?
**A.** < 10%

**Q.** What does the source list for `COc1ccc(CN2C(=O)SC[C@H]2C2(OC)CC(OC(=O)c3ccccc3-c3cccc4ccccc34)CCO2)cc1` (stereo partly drawn) [Compound 17, 2-Methoxy-2-((R)-3-(4-methoxybenzyl)-2-oxothiazolidin-4-yl)tetrahydro-2H-pyran-4-yl 2-(naphthalen-1-yl)benzoate]?
**A.** inhibition at 10 µM (mammalian actin): < 10%; inhibition at 100 µM (mammalian actin): < 10%

**Q.** `C/C1=C/C(=O)O[C@@H]2C[C@@H](CC[C@H](C)/C=C\CC1)O[C@@](O)([C@@H]1CSC(=O)N1)C2` [Latrunculin B, latrunculin B, reference compound] was tested. Which “Inhibition of mammalian actin polymerization at 10 μM” value (mammalian actin; 2.5 μM actin, pyrene fluorescence) did it give?
**A.** 100%

**Q.** What about the “Inhibition of mammalian actin polymerization at 10 μM” value (mammalian actin; 2.5 μM actin, pyrene fluorescence, listed as latrunculin B) of the same compound?
**A.** 100%

**Q.** What about the “Inhibition of mammalian actin polymerization at 100 μM” value (mammalian actin; 100 μM compound, 2.5 μM actin, pyrene fluorescence) of the same compound?
**A.** 100%
